From ChEMBL document CHEMBL3621107, “Ring fusion strategy for synthesis and lead optimization of sulfur-substituted anthra[1,2-c][1,2,5]thiadiazole-6,11-dione derivatives as promising scaffold of antitumor agents” (Eur J Med Chem, 2015)

Tests used:
NCI-H226 = experiment: Cytotoxicity against human NCI-H226 cells assessed as cell growth at 10 uM after 48 hrs by SRB assay relative to control; type: functional; details: NCI-H226, 48 h, read-out: Activity
In short: (§1)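 First-stage NCI DTP one-dose screen against the 60 human tumour cell line panel. Compounds were tested at a single 10 μM level, and results are given as growth percentage.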

UACC-62 = experiment: Cytotoxicity against human UACC62 cells assessed as cell growth at 10 uM after 48 hrs by SRB assay relative to control; type: functional; details: UACC-62, 48 h, read-out: Activity
In short: (§2)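 NCI-60 one-dose screen run by NCI DTP: each cell line exposed to a single 10 µM dose, and percentage growth recorded against untreated growth.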

[1] = Cytotoxicity against human Hs578T cells assessed as cell growth at 10 uM after 48 hrs by SRB assay relative to control; type: functional; details: Hs-578T, read-out: Activity
In short: (§3)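 First-stage NCI-60 screen by the NCI Developmental Therapeutics Program. Each compound was tested once at a single concentration of 10 μM against the 60-cell-line panel. Growth percentage was reported for each cell line.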

IGROV-1 = experiment: Cytotoxicity against human IGROV1 cells assessed as cell growth at 10 uM after 48 hrs by SRB assay relative to control; type: functional; details: IGROV-1, 48 h, read-out: Activity; in short: as §3
NCI-H23 = experiment: Cytotoxicity against human NCI-H23 cells assessed as cell growth at 10 uM after 48 hrs by SRB assay relative to control; type: functional; details: NCI-H23, 48 h, read-out: Activity; in short: as §1
TK-10 = experiment: Cytotoxicity against human TK10 cells assessed as cell growth at 10 uM after 48 hrs by SRB assay relative to control; type: functional; details: TK-10, 48 h, read-out: Activity; in short: as §2
NCI-H460 = experiment: Cytotoxicity against human NCI-H460 cells assessed as cell growth at 10 uM after 48 hrs by SRB assay relative to control; type: functional; details: NCI-H460, 48 h, read-out: Activity; in short: as §1
MDA-MB-231 = experiment: Cytotoxicity against human MDA-MB-231 cells assessed as cell growth at 10 uM after 48 hrs by SRB assay relative to control; type: functional; details: MDA-MB-231, 48 h, read-out: Activity; in short: as §1
M14 = experiment: Cytotoxicity against human M14 cells assessed as cell growth at 10 uM after 48 hrs by SRB assay relative to control; type: functional; details: M14, 48 h, read-out: Activity; in short: as §3
RXF 393 = experiment: Cytotoxicity against human RXF393 cells assessed as cell growth at 10 uM after 48 hrs by SRB assay relative to control; type: functional; details: RXF 393, 48 h, read-out: Activity; in short: as §1
PC-3 = experiment: Cytotoxicity against human PC3 cells assessed as cell growth at 10 uM after 48 hrs by SRB assay relative to control; type: functional; details: PC-3, 48 h, read-out: Activity; in short: as §1
KM12 = experiment: Cytotoxicity against human KM12 cells assessed as cell growth at 10 uM after 48 hrs by SRB assay relative to control; type: functional; details: KM12, 48 h, read-out: Activity; in short: as §3
[2] = Cytotoxicity against human EKVX cells assessed as cell growth at 10 uM after 48 hrs by SRB assay relative to control; type: functional; details: read-out: Activity; in short: as §3
A498 = experiment: Cytotoxicity against human A498 cells assessed as cell growth at 10 uM after 48 hrs by SRB assay relative to control; type: functional; details: A498, 48 h, read-out: Activity; in short: as §3
DU-145 [3] = experiment: Cytotoxicity against human DU145 cells after 72 hrs by MTT assay; type: functional, cell-based; details: for IC50: DU-145, 72 h
In short: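 DU-145 cells grown in RPMI-1640 with 5% heat-inactivated fetal calf serum at 37 °C, 5% CO2. About 2×10^3 cells per well were seeded and incubated for 24 h. Compounds were dissolved in DMSO freshly and diluted into medium (vehicle 0.1% DMSO), then cells were exposed for 72 h. MTT was added for 3 h at 37 °C and absorbance read at 570 nm.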

Malme-3M = experiment: Cytotoxicity against human MALME-3M cells assessed as cell growth at 10 uM after 48 hrs by SRB assay relative to control; type: functional; details: read-out: Activity; in short: as §3
T47D = experiment: Cytotoxicity against human T47D cells assessed as cell growth at 10 uM after 48 hrs by SRB assay relative to control; type: functional; details: read-out: Activity; in short: as §2
HCT-15 = experiment: Cytotoxicity against human HCT15 cells assessed as cell growth at 10 uM after 48 hrs by SRB assay relative to control; type: functional; details: HCT-15, 48 h, read-out: Activity; in short: as §3
SK-MEL-28 = experiment: Cytotoxicity against human SK-MEL-28 cells assessed as cell growth at 10 uM after 48 hrs by SRB assay relative to control; type: functional; details: SK-MEL-28, 48 h, read-out: Activity; in short: as §1
HOP-92 = experiment: Cytotoxicity against human HOP92 cells assessed as cell growth at 10 uM after 48 hrs by SRB assay relative to control; type: functional; details: HOP-92, 48 h, read-out: Activity; in short: as §3
SK-OV-3 = experiment: Cytotoxicity against human SKOV3 cells assessed as cell growth at 10 uM after 48 hrs by SRB assay relative to control; type: functional; details: SK-OV-3, 48 h, read-out: Activity; in short: as §1
U-251 = experiment: Cytotoxicity against human U251 cells assessed as cell growth at 10 uM after 48 hrs by SRB assay relative to control; type: functional; details: U-251, 48 h, read-out: Activity; in short: as §2
SK-MEL-2 = experiment: Cytotoxicity against human SK-MEL-2 cells assessed as cell growth at 10 uM after 48 hrs by SRB assay relative to control; type: functional; details: SK-MEL-2, 48 h, read-out: Activity; in short: as §1
LOX IMVI = experiment: Cytotoxicity against human LOXIMVI cells assessed as cell growth at 10 uM after 48 hrs by SRB assay relative to control; type: functional; details: read-out: Activity; in short: as §3
BT-549 = experiment: Cytotoxicity against human BT549 cells assessed as cell growth at 10 uM after 48 hrs by SRB assay relative to control; type: functional; details: BT-549, 48 h, read-out: Activity; in short: as §3
HCC 2998 = experiment: Cytotoxicity against human HCC2998 cells assessed as cell growth at 10 uM after 48 hrs by SRB assay relative to control; type: functional; details: HCC 2998, 48 h, read-out: Activity; in short: as §3
786-0 = experiment: Cytotoxicity against human 786-0 cells assessed as cell growth at 10 uM after 48 hrs by SRB assay relative to control; type: functional; details: 786-0, 48 h, read-out: Activity; in short: as §3
DU-145 [4] = experiment: Cytotoxicity against human DU145 cells assessed as cell growth at 10 uM after 48 hrs by SRB assay relative to control; type: functional; details: DU-145, 48 h, read-out: Activity; in short: as §3
ACHN = experiment: Cytotoxicity against human ACHN cells assessed as cell growth at 10 uM after 48 hrs by SRB assay relative to control; type: functional; details: read-out: Activity; in short: as §3
SK-MEL-5 = experiment: Cytotoxicity against human SK-MEL-5 cells assessed as cell growth at 10 uM after 48 hrs by SRB assay relative to control; type: functional; details: SK-MEL-5, 48 h, read-out: Activity; in short: as §1
HT-29 = experiment: Cytotoxicity against human HT-29 cells assessed as cell growth at 10 uM after 48 hrs by SRB assay relative to control; type: functional; details: HT-29, 48 h, read-out: Activity; in short: as §3
OVCAR-5 = experiment: Cytotoxicity against human OVCAR5 cells assessed as cell growth at 10 uM after 48 hrs by SRB assay relative to control; type: functional; details: OVCAR-5, 48 h, read-out: Activity; in short: as §1

SMILES | growth at 10 µM (NCI-H226) [%] | growth at 10 µM (UACC-62) [%] | growth at 10 µM (IGROV-1) [%] | growth at 10 µM (NCI-H23) [%] | growth at 10 µM (TK-10) [%] | growth at 10 µM (MDA-MB-231) [%] | growth at 10 µM (M14) [%] | growth at 10 µM (RXF 393) [%] | growth at 10 µM [2] [%] | IC50 (DU-145 [3]) [µM] | growth at 10 µM (Malme-3M) [%] | growth at 10 µM (T47D) [%] | growth at 10 µM (HCT-15) [%] | growth at 10 µM (SK-MEL-28) [%] | growth at 10 µM (U-251) [%] | growth at 10 µM (SK-MEL-2) [%] | growth at 10 µM (LOX IMVI) [%] | growth at 10 µM (BT-549) [%] | growth at 10 µM (HCC 2998) [%] | growth at 10 µM (786-0) [%] | other results
O=C1c2ccccc2C(=O)c2c1cc(Sc1ccc(Cl)cc1)c1nsnc21 | 104 | 90.7 | 84.9 | 100 | 140 | 89 | 105 | 118 | 94.8 | > 15 | 105 | 85 | 98.1 | 130 | 104 | 109 | 83.2 | 98.9 | 107 | 109 | growth at 10 µM [1]: 103%; growth at 10 µM (NCI-H460): 103%; growth at 10 µM (PC-3): 86.9%; growth at 10 µM (KM12): 102%; growth at 10 µM (A498): 93%; growth at 10 µM (HOP-92): 94.8%; growth at 10 µM (SK-OV-3): 109%; growth at 10 µM (DU-145 [4]): 117%
Cc1cccc(C)c1Sc1cc2c(c3nsnc13)C(=O)c1ccccc1C2=O | 78.3 | 91.7 | 66.4 | 67.4 | 119 | 30.6 | 122 | 76.2 | 82.4 | 7.88 | 73.7 | 66.8 | 47.5 | 89.3 | 53.9 | 67.5 | 44.6 | 105 | 101 | 115 | growth at 10 µM [1]: 82.4%; growth at 10 µM (NCI-H460): 87.4%; growth at 10 µM (ACHN): 83.2%; growth at 10 µM (SK-MEL-5): 70.2%; growth at 10 µM (HT-29): 97.7%; growth at 10 µM (PC-3): 59.9%; growth at 10 µM (KM12): 96%; growth at 10 µM (OVCAR-5): 114%; growth at 10 µM (DU-145 [4]): 106%
CCOc1cccc(Sc2cc3c(c4nsnc24)C(=O)c2ccccc2C3=O)c1 | 90.5 | 109 | 94.7 | 94.1 | 125 | 101 | 104 | 118 | 102 | > 15 | 109 | 86.5 | 103 | 112 | 110 | 103 | 84.1 | 104 | 105 | 100 | growth at 10 µM (ACHN): 103%; growth at 10 µM (SK-MEL-5): 107%; growth at 10 µM (HT-29): 106%; growth at 10 µM (OVCAR-5): 117%; growth at 10 µM (SK-OV-3): 99.4%
CC(C)Sc1cc2c(c3nsnc13)C(=O)c1ccccc1C2=O | 10.2 | -57.1 | -32.9 | -42.2 | 30.3 | -35.9 | -31.5 | 13.6 | -6.58 | 4.53 | -86 | -24.4 | 15.3 | -8.32 | -23.1 | -55.6 | -21.6 | 10.8 | 21 | 12.4 | growth at 10 µM [1]: -9.16%; growth at 10 µM (NCI-H460): 4.92%; growth at 10 µM (ACHN): 0.8%; growth at 10 µM (SK-MEL-5): -99.2%; growth at 10 µM (HT-29): 48.1%; growth at 10 µM (PC-3): -13.4%; growth at 10 µM (KM12): 19.3%; Activity (DU-145 [3]): Dose-dependent effect; growth at 10 µM (OVCAR-5): -27.9%; growth at 10 µM (DU-145 [4]): 6.66%
